Compound activity (PubChem)
Rows were chosen to be rich in hits. Some 2.3% of all compounds tested hit in one or more screens of this group.
CHT block: inhibitors of human choline transporter CHT | AID 488975, 2010 | CHT-expressing cells, membrane potential dye, choline response; stronger effect = lower value | High affinity choline transporter 1 (Homo sapiens), Q9GZV3 | actives 0.86% (n = 310,000) | B-score at 10 µM;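 active means B-score over 3 SD under the library average, and starting fluorescence ratio not unusually high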;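 further: choline stimulus applied at its EC90 after an EC20 pre-addition; B-score computed on integrated fluorescence ratio after choline addition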
COUP-TFII inh: NR2F2 transcriptional activity inhibitors, primary screen, cell-based, luciferase reporter, HEK293T, luminescence; COUP transcription factor 2 (Homo sapiens), P24468; actives 0.7% (n = 370,000); inhibition, % at 8.6 µM; HEK293T NGFI-A luciferase reporter;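 active means inhibition above a per-plate cutoff, mean inhibition of test wells between control levels plus 3 SD, cut at about 38% in these data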;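 further: cells cotransfected with COUP-TFII expression vector driving the NGFI-A reporter; 0% = median of COUP-TF2 test wells and 100% = reporter-only cells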
Target sequence (P24468 whole entry, looked up): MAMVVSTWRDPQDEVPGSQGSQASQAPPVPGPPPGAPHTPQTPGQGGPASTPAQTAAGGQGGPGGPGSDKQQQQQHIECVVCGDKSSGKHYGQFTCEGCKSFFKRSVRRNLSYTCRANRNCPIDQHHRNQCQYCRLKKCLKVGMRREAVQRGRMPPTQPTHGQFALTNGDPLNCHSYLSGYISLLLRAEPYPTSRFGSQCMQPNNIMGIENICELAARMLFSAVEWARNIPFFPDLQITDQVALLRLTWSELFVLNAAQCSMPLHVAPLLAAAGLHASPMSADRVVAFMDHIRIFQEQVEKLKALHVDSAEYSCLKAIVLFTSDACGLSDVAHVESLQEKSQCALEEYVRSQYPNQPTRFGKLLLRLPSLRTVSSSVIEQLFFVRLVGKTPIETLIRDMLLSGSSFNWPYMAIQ
CHT PAM: CHT positive allosteric modulators, primary screen, cell-based, membrane potential dye, choline EC20 | High affinity choline transporter 1 (Homo sapiens), Q9GZV3 | CHT-expressing cells; stronger effect = higher value; LV-AA mutant CHT in HEK293 cells | B-score at 10 µM | actives 0.49% (n = 310,000);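 active means initial fluorescence not abnormally high and integrated response B-score, plate-corrected, over 3 SD above library mean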
NR2E3 ag-1: inhibitors of NR2E3-RetCOR corepressor binding, primary screen, NR2E3 agonist project, biochemical, TR-FRET, GST-NR2E3, biotin-RetCOR; 1536-well; Photoreceptor-specific nuclear receptor (Homo sapiens), Q9Y5X4; inhibition of corepressor binding, % at 4.78 µM; actives 0.12% (n = 320,000);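 active means percent inhibition above the cutoff of mean plus 3 SD of all tested compounds, set per screening campaign, cut at about 20% in these data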;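 further: 0% = DMSO wells and 100% = biotin wells as full block of FRET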
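Material – GST-tagged NR2E3 plus biotinylated RetCOR corepressor · Quantity – NR2E3 fusion 1.35 nM · Times – 5 h incubation at 4 °C · Medium – pH 7.5 Tris-based buffer · Technique – TR-FRET, Eu(K)-anti-GST donor, streptavidin-D2 acceptor, ex 340, em 617/671 nm · Benchmarks – high control biotin, low control 0.6% DMSO · Format – 1536-well plates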
NR2E3 ag-2: NR2E3 agonists in two-hybrid cells, primary screen, cell-based, luminescence, CHO-S, Gal4-NCOR/VP16-NR2E3; inhibition of corepressor binding, % at 3.98 µM; luciferase; Photoreceptor-specific nuclear receptor (Homo sapiens), Q9Y5X4; actives 0.35% (n = 360,000); AID 602229, 2012;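 active means inhibition above the mean of all tested compounds plus 3 SD, cut at about 70% in these data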;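 further: 0% = DMSO with NR2E3 transfected cells and 100% = cells lacking NR2E3 construct; higher means lower luciferase signal from less NR2E3 corepressor binding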
GalR3 antagonist: GalR3 antagonists in HEK293 cells, primary screen, cell-based, fluorescence readout. HEK293 GalR3-CNG cAMP membrane potential fluorescence; galR3 body fused to GalR1 C-terminus. Galanin receptor type 3 (Homo sapiens), O60755. actives 0.44% (n = 360,000). AID 651719, 2012. inhibition, % at 3 µM;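 active means inhibition above the screen-wide average plus 3 SD, cut at about 13% in these data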;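 further: forskolin and galanin both at EC90 stimulate the cells; cAMP rise reported by CNG channel membrane potential dye signal; 0% = forskolin plus galanin with DMSO and 100% = forskolin alone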
NR2E3 ag confirm: NR2E3 agonist confirmation in cells, cell-based, luminescence, CHO-S two-hybrid; shares compounds with NR2E3 ag-2; CHO-S mammalian two-hybrid NR2E3-NCOR, luciferase luminescence; inhibition, % at 3.98 µM; actives 51% (n = 2,300);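 active means average inhibition above a cutoff equal to the mean inhibition of all tested compounds plus one SD, cut at about 70% in these data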;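 further: 0% = DMSO in NR2E3 cells and 100% = DMSO in cells lacking NR2E3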
VP16 counter: GAL4-VP16 reporter modulators, confirmation, counter-screen for NR2E3 agonist project, cell-based, luminescence, CHO-S, high throughput. actives 29% (n = 2,300). inhibition, % at 3.98 µM. CHO-S GAL4-VP16 luciferase reporter. shares compounds with NR2E3 ag-2. AID 624379, 2012;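 active means mean inhibition above a cutoff equal to the average over all tested compounds plus one standard deviation, cut at about 70% in these data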;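 further: luciferase from a UAS reporter driven by GAL4-VP16 transactivation; 0% = DMSO with VP16-transfected cells and 100% = DMSO with cells lacking VP16; higher means less reporter light so more repression of VP16 activity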
* = called active by the depositor; i = inactive; · = no result given.

SMILES | CHT block | COUP-TFII inh | CHT PAM | NR2E3 ag-1 | NR2E3 ag-2 | GalR3 antagonist | NR2E3 ag confirm | VP16 counter
COc1ccc(NC(=O)COc2ccccc2Cc2ccccc2)cn1 | · | 16 | · | 3 | -41 | -5 | · | ·
CC1(C)CC(=Cc2cc(O)ccc2[N+](=O)[O-])C(=O)c2ccccc21 | · | · | · | · | 98* | · | 99* | 71*
COc1ccc(CCNC(=S)NCCc2ccc(OC)c(OC)c2)cc1OC | i | 2 | i | 1 | -11 | -8 | · | ·
CC(C)(C)c1ccc(-n2ncc3c2CCCC3NC(=O)CN2CCCCC2=O)cc1 (stereo not given) | i | 37 | i | -5 | 58 | 0 | 15 | 39
Cc1ccc(-n2c(SCC(=O)c3ccc(-c4ccccc4)cc3)nnc2-c2ccc(C(C)(C)C)cc2)cc1 | · | 10 | · | · | · | · | · | ·
CCNc1nc(NCC)nc(-n2nc(C)cc2C)n1 | i | 18 | i | 1 | 55 | -4 | -5 | -8
Oc1ccccc1N=Cc1ccc[nH]1 | i | -1 | i | -2 | 58 | -4 | 7 | 15
O=C(NCCc1c[nH]c2ccccc12)OCc1cn(Cc2cccc(F)c2F)nn1 | · | -4 | · | · | · | · | · | ·
O=C(C1CCN(Cc2ccc(F)cc2)CC1)N(CCO)Cc1ccccc1 | i | -4 | i | 4 | -5 | -5 | · | ·
COc1ccc(C[C@@H]2OC3(C=CC(=O)C=C3)O[C@H]2Cc2ccc(OC)cc2)cc1 | · | · | · | · | 97* | · | 96* | 54
CCC[C@H]1[C@@H](NS(=O)(=O)c2ccccc2[N+](=O)[O-])CC[C@@]23CCCN2C(=O)CCC[C@@H]13 | · | -19 | · | · | · | · | · | ·
Cc1ccc([C@@H]2CC=C(C(=O)O)[C@H](c3ccc(F)cc3)N2S(=O)(=O)c2ccc(C)cc2)cc1 | i | 8 | i | 3 | -44 | -3 | · | ·
COc1cccc(/C=N/Nc2ccc([N+](=O)[O-])cn2)c1O | i | -55 | i | 1 | 103* | -13 | 99* | 93*
Nc1cc(S(=O)(=O)Nc2ccccc2Cl)ccc1N1CCOCC1 | i | 5 | i | 0 | -17 | -4 | · | ·
Cc1ccccc1N=C/C=C1\N(C)c2ccccc2C1(C)C | i | 6 | i | 2 | -5 | -6 | · | ·
CCn1c(=O)[nH]n(C/C(C)=C\c2c[n+](Cc3ccc4c(c3)OCO4)c(N)[nH]2)c1=O | · | -8 | · | · | · | · | · | ·
CCN1CCN(c2oc(COc3ccc(Cl)cc3)nc2C#N)CC1 | i | -11 | i | 4 | 2 | -7 | · | ·
Cc1ccc(COc2ccc(/C=N/NC(=O)c3ccc(CN4CCOCC4)cc3)cc2)cc1 | i | 15 | i | 2 | -89 | -4 | · | ·
O=C(Nc1nnc(SCc2ccc(F)cc2)s1)c1ccccn1 | · | -15 | · | · | 65 | -1 | 49 | 5
Cc1ccccc1Nc1nc(N)nc(CSc2nc3ccccc3c(=O)n2C)n1 | i | -1 | i | -1 | 88* | 0 | 13 | 32
CCCCn1c(=N)n(CC(O)COc2cccc(C)c2)c2ccccc21 (stereo not given) | i | 11 | i | -2 | 49 | -9 | -9 | 30
Cc1ccccc1C(=O)NCCCCc1ccccc1 | i | -19 | i | 1 | 0 | 0 | · | ·
O=C1NC(=O)C(=Cc2ccc(Cl)cc2Cl)S1 | · | -32 | · | · | 62 | -3 | 91* | -4
C/C(=N\NC(=S)NCc1ccccc1)c1ccccc1 | i | -16 | i | 1 | 56 | -1 | -36 | -40
CC12CCC(O)CC1=CCC1C2CCC2(C)C(c3ccn[nH]3)CCC12 (stereo not given) | · | 30 | · | · | 82* | -4 | 67 | 58
